Measured values taken from ChEMBL document CHEMBL3272100, “3-Aminotetrahydrocarbazoles as a new series of central nervous system agents” (1977).
Active and inactive are the calls of the source.

The compounds below were run on Mus musculus (assay: Antidepressant activity in Swiss-Webster mouse assessed as prevention of reserpine-induced ptosis at 30 to 50 mg/kg, ip).
Assay type: functional, organism-based

Row | SMILES | Activity
1 | CN(C)C1CCc2[nH]c3c(F)cc(F)cc3c2C1 (stereo not drawn) [FLUCINDOLE] | inactive

What follows are compounds tested on Mus musculus (assay: Antidepressant activity in Swiss-Webster mouse assessed as prevention of reserpine-induced ptosis at 50 mg/kg, ip).
Assay type: functional, organism-based
Design: dose 50 mg/kg

Row | SMILES | Activity
2 | CN(C)C1CCc2[nH]c3cc(O)ccc3c2C1 (stereo not drawn) | inactive
3 | CN(Cc1ccccc1)C1CCc2[nH]c3c(F)cc(F)cc3c2C1 (stereo not drawn) | inactive
4 | COc1cc2[nH]c3c(c2cc1OC)CC(N(C)C)CC3 (stereo not drawn) | inactive
5 | Cc1cccc2c3c([nH]c12)CCC(N(C)C)C3 (stereo not drawn) | inactive
6 | COc1cccc2c3c([nH]c12)CCC(N(C)C)C3 (stereo not drawn) | inactive
7 | Fc1cc(F)c2[nH]c3c(c2c1)CC(N1CCCCC1)CC3 (stereo not drawn) | inactive
8 | CN(C)C1CCc2[nH]c3c(O)cccc3c2C1 (stereo not drawn) | inactive
9 | CN(C)C1CCc2[nH]c3c(C(F)(F)F)cccc3c2C1 (stereo not drawn) | inactive
10 | CN(C)C1CCc2[nH]c3ccc(OCc4ccccc4)cc3c2C1 (stereo not drawn) | inactive
11 | c1ccc2c3c([nH]c2c1)CCC(N1CCCCC1)C3 (stereo not drawn) | inactive
12 | CN(C)C1CCc2[nH]c3c(F)cccc3c2C1 (stereo not drawn) | inactive
13 | CN(C)C1CCc2[nH]c3c(Cl)cccc3c2C1 (stereo not drawn) | inactive
14 | CN(C)C1CCc2[nH]c3c(Cl)cc(Cl)cc3c2C1 (stereo not drawn) | inactive
15 | Cc1cc(C)c2[nH]c3c(c2c1)CC(N(C)C)CC3 (stereo not drawn) | inactive
16 | c1ccc2c3c([nH]c2c1)CCC(N1CCOCC1)C3 (stereo not drawn) | inactive
17 | CN(C)C1CCc2c(c3ccccc3n2CCC(=O)O)C1 (stereo not drawn) | inactive
18 | CN(C)C1CCc2[nH]c3c(Br)cccc3c2C1 (stereo not drawn) | inactive
19 | CCOC(=O)CCn1c2c(c3ccccc31)CC(N(C)C)CC2 (stereo not drawn) | inactive
20 | CNC1CCc2[nH]c3c(F)cc(F)cc3c2C1 (stereo not drawn) | inactive
21 | CN(C)C1CCc2[nH]c3ccc(O)cc3c2C1 (stereo not drawn) | Active
22 | Cc1cc(C)c2c3c([nH]c2c1)CCC(N(C)C)C3 (stereo not drawn) | Active
23 | CN(C)C1CCc2[nH]c3c(OCc4ccccc4)cccc3c2C1 (stereo not drawn) | inactive

Row | SMILES | Activity
24 | Cc1ccc2[nH]c3c(c2c1)CC(N(C)C)CC3 (stereo not drawn) | inactive
25 | Cc1cccc2c1c1c(n2C)CCC(N(C)C)C1 (stereo not drawn) | Active
26 | CN(C(=O)c1ccccc1)C1CCc2[nH]c3c(F)cc(F)cc3c2C1 (stereo not drawn) | inactive
27 | c1ccc(N2CCN(C3CCc4[nH]c5ccccc5c4C3)CC2)cc1 (stereo not drawn) | inactive
28 | CSc1cccc2c3c([nH]c12)CCC(N(C)C)C3 (stereo not drawn) | inactive
29 | CCN(CC)CCNC1CCc2[nH]c3ccccc3c2C1 (stereo not drawn) | inactive
30 | COc1cc(C(=O)OCCn2c3c(c4ccccc42)CC(N(C)C)CC3)cc(OC)c1OC (stereo not drawn) | inactive
31 | CN(C)C1CCc2[nH]c3c(Cl)c(Cl)ccc3c2C1 (stereo not drawn) | Active
32 | CN(C)C1CCc2[nH]c3c(-c4ccccc4)cccc3c2C1 (stereo not drawn) | Active
33 | CN(C)C1CCc2[nH]c3ccc(Oc4ccccc4)cc3c2C1 (stereo not drawn) | inactive
34 | CN(C)C1CCc2[nH]c3ccc(C(=O)O)cc3c2C1 (stereo not drawn) | inactive
35 | CCc1cccc2[nH]c3c(c12)CC(N(C)C)CC3 (stereo not drawn) | Active
36 | CNC1CCc2[nH]c3cc(C)ccc3c2C1 (stereo not drawn) | Active
37 | CN(C)C1CCc2c(c3ccccc3n2CC(=O)O)C1 (stereo not drawn) | inactive
38 | Cc1cc2[nH]c3c(c2cc1C)CC(N(C)C)CC3 (stereo not drawn) | Active
39 | c1ccc2c3c([nH]c2c1)CCC(N1CCCC1)C3 (stereo not drawn) | inactive
40 | CN(C)C1CCc2[nH]c3cc(F)ccc3c2C1 (stereo not drawn) | inactive
41 | Cc1ccc(Cl)c2[nH]c3c(c12)CC(N(C)C)CC3 (stereo not drawn) | Active
42 | NC1CCc2[nH]c3c(F)cc(F)cc3c2C1 (stereo not drawn) | inactive
43 | C=CCn1c2c(c3ccccc31)CC(N(C)C)CC2 (stereo not drawn) | inactive
44 | CN(C)C1CCc2[nH]c3ccc(F)cc3c2C1 (stereo not drawn) | inactive

The compounds below were run on Mus musculus (assay: Antidepressant activity in Swiss-Webster mouse assessed as prevention of reserpine-induced ptosis at 10 to 50 mg/kg, ip).
Assay type: functional, organism-based

Row | SMILES | Activity
45 | CN(C)CCCN1c2ccccc2CCc2ccccc21 | Active
46 | CN(C)C1CCc2[nH]c3ccccc3c2C1 (stereo not drawn) [CYCLINDOLE] | Active
47 | Cc1cccc2[nH]c3c(c12)CC(N(C)C)CC3 (stereo not drawn) | Active

These compounds were tested on Rattus norvegicus (assay: Antipsychotic activity in po dosed Sprague-Dawley rat assessed as prevention of d-amphetamine-induced stereotyped behavior measured for 1 min after 90, 100, and 110 mins injection of amphetamine).
Assay type: functional
In short: (§1)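 Male Sprague-Dawley rats, 100-130 g, given compound orally at graded doses (free base), starting at 32 mg/kg, 4 h before d-amphetamine sulfate sc at 3.7 mg/kg (free base). One-minute observations at 90, 100 and 110 min. ED50 with confidence limits calculated.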

Row | SMILES | ED50 [mg/kg]
48 | CN(C)CCCN1c2ccccc2Sc2ccc(Cl)cc21 [CHLORPROMAZINE] | 8.6
49 | CN(C)C1CCc2[nH]c3c(F)cc(F)cc3c2C1 (stereo not drawn) [FLUCINDOLE] | 1.4
50 | CN(C)C1CCc2[nH]c3ccccc3c2C1 (stereo not drawn) [CYCLINDOLE] | 10.3

These compounds were tested on Mus musculus (assay: Antidepressant activity in Swiss-Webster mouse assessed as prevention of reserpine-induced ptosis at 1 to 50 mg/kg, ip).
Assay type: functional, organism-based
In short: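 Male Swiss-Webster mice (18-24 g) given test compounds intraperitoneally at 50, 30, 10, 1 and 0.5 mg/kg (free base), then scored for reserpine-induced ptosis. Active means a statistically significant decrease in ptosis (p < 0.05, two-tailed).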

Row | SMILES | Activity
51 | CN(C)CCCN1c2ccccc2Sc2ccc(Cl)cc21 [CHLORPROMAZINE] | inactive

The compounds below were run on Mus musculus (assay: Antidepressant activity in Swiss-Webster mouse assessed as prevention of reserpine-induced ptosis at 10 mg/kg, ip).
Assay type: functional, organism-based
Design: dose 10 mg/kg

Row | SMILES | Activity
52 | CN(C)C1CCc2c(c3ccccc3n2C)C1 (stereo not drawn) | inactive
53 | CCCNC1CCc2[nH]c3ccccc3c2C1 (stereo not drawn) | inactive
54 | Cc1ccc2c3c([nH]c2c1)CCC(N(C)C)C3 (stereo not drawn) | Active
55 | CNC1CCc2[nH]c3cccc(C)c3c2C1 (stereo not drawn) | Active
56 | CN(C)C1CCc2c(c3ccccc3n2Cc2ccccc2)C1 (stereo not drawn) | inactive
57 | CCCCNC1CCc2[nH]c3ccccc3c2C1 (stereo not drawn) | inactive
58 | CN(C)C1CCc2[nH]c3ccccc3c2C1 (stereo not drawn) [CYCLINDOLE] | Active
59 | CN(C)C1CCc2c(c3ccccc3n2Cc2ccc(Cl)cc2)C1 (stereo not drawn) | inactive
60 | CCNC1CCc2[nH]c3ccccc3c2C1 (stereo not drawn) | inactive
61 | CN(C)CCn1c2c(c3ccccc31)CC(N(C)C)CC2 (stereo not drawn) | inactive
62 | CN(C)C1CCc2[nH]c3cccc(F)c3c2C1 (stereo not drawn) | Active
63 | CC(=O)NC1CCc2[nH]c3ccccc3c2C1 (stereo not drawn) | inactive
64 | COc1ccc2[nH]c3c(c2c1)CC(N(C)C)CC3 (stereo not drawn) | inactive
65 | Cc1cc(Cl)c2c3c([nH]c2c1)CCC(N(C)C)C3 (stereo not drawn) | Active
66 | Cc1cccc2[nH]c3c(c12)CC(N(C)C)CC3 (stereo not drawn) | Active
67 | CCOC(=O)Cn1c2c(c3ccccc31)CC(N(C)C)CC2 (stereo not drawn) | Active
68 | CCCc1cccc2c3c([nH]c12)CCC(N(C)C)C3 (stereo not drawn) | Active
69 | CN(C)CCCn1c2c(c3ccccc31)CC(N(C)C)CC2 (stereo not drawn) | inactive
70 | Cc1ccc(F)c2[nH]c3c(c12)CC(N(C)C)CC3 (stereo not drawn) | Active
71 | CCc1cccc2c3c([nH]c12)CCC(N(C)C)C3 (stereo not drawn) | Active

Each compound was assayed on Rattus norvegicus (assay: Antipsychotic activity in Sprague-Dawley rat assessed as prevention of d-amphetamine-induced stereotyped behavior at 32 mg/kg, po measured for 1 min after 90, 100, and 110 mins injection of amphetamine).
Assay type: functional, organism-based
Design: dose 32 mg/kg
In short: as §1

Row | SMILES | Activity
72 | CN(C)CCCN1c2ccccc2CCc2ccccc21 | inactive
73 | Cc1cccc2[nH]c3c(c12)CC(N(C)C)CC3 (stereo not drawn) | inactive

These compounds were tested on Mus musculus (assay: Antidepressant activity in Swiss-Webster mouse assessed as prevention of reserpine-induced ptosis at 30 mg/kg, ip).
Assay type: functional, organism-based
Design: dose 30 mg/kg

Row | SMILES | Activity
74 | COc1ccc(Cl)c2c3c([nH]c12)CCC(N(C)C)C3 (stereo not drawn) | Active
75 | CN(C)C1CCc2[nH]c3c(F)cc(F)cc3c2C1 (stereo not drawn) [FLUCINDOLE] | inactive
76 | CCOC(=O)c1cccc2[nH]c3c(c12)CC(N(C)C)CC3 (stereo not drawn) | Active
77 | COc1ccc2c3c([nH]c2c1)CCC(N(C)C)C3 (stereo not drawn) | Active
78 | CN(C)C1CCc2[nH]c3cccc(C(F)(F)F)c3c2C1 (stereo not drawn) | Active
79 | Cc1ccc(C)c2c3c([nH]c12)CCC(N(C)C)C3 (stereo not drawn) | Active
80 | Cc1cc(Cl)cc2[nH]c3c(c12)CC(N(C)C)CC3 (stereo not drawn) | Active
81 | CNC1CCc2[nH]c3ccccc3c2C1 (stereo not drawn) | Active
82 | CCn1c2c(c3ccccc31)CC(N(C)C)CC2 (stereo not drawn) | Active
83 | NC1CCc2[nH]c3ccccc3c2C1 (stereo not drawn) | Active
